FID counter: fluorescent intercalator displacement, NS3 helicase counter-screen. actives 0.17% (n = 290,000). inhibition, % at 7.9 µM. DNA fluorescent intercalator displacement, fluorescence; in the data active means inhibition above about 37%;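 further: 0% = vehicle and 100% = reference compound; higher means more ethidium bromide displaced from hairpin DNA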
SR-BI uptake up: enhances SR-BI lipid uptake from DiI-HDL. actives 0.096% (n = 320,000). AID 504775. activation, % at 12.5 µM. CHO ldlA[mSR-BI] cells, DiI-HDL uptake fluorescence, 3 h; 100 = double the neutral-control signal;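 active means mean replicate activation of at least 60% and every replicate at or above 60%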;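 further: 0% = median plate neutral-control signal and 100% = twice that signal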
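material = CHO ldlA[mSR-BI] cells | medium = Ham's F12 with 0.5% BSA, HEPES 25 mM, pH 7.4 | reagent = fluorescent DiI-HDL, 10 µg/mL final | compound dosing = single-point compound dose | incubation = 3 h, 37 °C | measured by = bottom-read fluorescence, 550/595 nm | measure = HDL uptake via cellular fluorescence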
Kir21 inh: blocks the mouse Kir2.1 inward-rectifier potassium channel; AID 1672; P35561; actives 0.85% (n = 310,000); HEK293-Kir2.1, FluxOR thallium flux fluorescence; active compounds read low; B-score at 10 µM;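 active means fluorescence ratio B-score at or below minus 3 SD of library scores, with starting-brightness B-score within 2 SD, cut at about -4.2 in these data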;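 further: channel flux triggered by added potassium and thallium sulfate stimulus; B-score of peak minus minimum fluorescence over baseline after thallium stimulus; more negative B-score means stronger Kir2.1 block with less thallium influx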
TMEM16A inh: mouse TMEM16A channel inhibition, primary screen; Q8BHY3; HEK293 TMEM16A/YFP iodide influx fluorescence, ionomycin; normalized B-score (activity score, 25-100; higher = stronger inhibition) at 10 µM; actives 1.2% (n = 310,000);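 active means ratio plate-corrected score three or more library SD toward inhibition, starting fluorescence score within five deviations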;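 further: score derived from kinetic fluorescence span divided by baseline fluorescence per well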
SR-BI HDL uptake: blocks mouse SR-BI lipid uptake from DiI-HDL; inhibition, % at 12.5 µM; Q61009; AID 488896; actives 0.96% (n = 320,000); ldlA[mSR-BI] CHO cells, DiI-HDL uptake fluorescence, 3 h;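 active means mean replicate inhibition of at least 70% and a set share of replicates each scoring 70 or more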;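 further: 0% = median of neutral control wells and 100% = median of positive control wells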
Target sequence (Q61009 whole entry, looked up): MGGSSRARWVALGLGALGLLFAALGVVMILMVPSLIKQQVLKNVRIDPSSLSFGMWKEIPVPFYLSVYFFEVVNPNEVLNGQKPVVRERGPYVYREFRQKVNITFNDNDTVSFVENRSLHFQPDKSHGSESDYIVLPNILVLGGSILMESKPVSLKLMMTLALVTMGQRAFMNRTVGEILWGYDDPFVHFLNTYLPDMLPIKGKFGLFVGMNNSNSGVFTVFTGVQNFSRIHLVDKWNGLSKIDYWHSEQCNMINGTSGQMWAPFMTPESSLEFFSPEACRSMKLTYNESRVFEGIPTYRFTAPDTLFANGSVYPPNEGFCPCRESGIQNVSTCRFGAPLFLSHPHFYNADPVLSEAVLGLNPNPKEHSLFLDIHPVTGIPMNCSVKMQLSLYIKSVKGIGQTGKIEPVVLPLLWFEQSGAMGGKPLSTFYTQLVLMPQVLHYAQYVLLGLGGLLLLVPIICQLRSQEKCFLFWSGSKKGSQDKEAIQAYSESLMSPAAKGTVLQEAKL
ANO1 activ: activators or potentiators of mouse TMEM16A chloride channel; HEK293 TMEM16A/YFP-H148Q/I152L, iodide quench fluorescence; active compounds read low; B-score at 10 µM; actives 0.3% (n = 340,000); AID 623877;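 active means fluorescence-ratio B-score plate-corrected deviation score at least 3 library SD below zero, with starting fluorescence score within 5 deviations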;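 further: channel opened by trigger with iodide after compound preincubation; score built on the fluorescence ratio of max minus min over baseline; more negative score means more quench and so TMEM16A activation or potentiation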
* marks the source's active call; other numbers are inactive results; i = inactive; / = no result given. Rows were chosen to be rich in hits. Some 3% of all compounds tested hit in one or more screens of this group.

SMILES	FID counter	SR-BI uptake up	Kir21 inh	TMEM16A inh	SR-BI HDL uptake	ANO1 activ
CN[C@@H]1C[C@@H](c2ccc(Cl)c(Cl)c2)c2ccccc21	22	/	-11*	25*	/	/
CCCc1nc2ccc(Br)cc2c(=O)n1-c1ccc([N+](=O)[O-])c(C(F)(F)F)c1	1	-20	0.36	100*	20	i
COC(=O)C1=C(c2cccc(OCc3ccccc3)c2)C[C@@H]2CC[C@H]1N2C(=O)NCc1ccc(N(C)C)cc1	/	-6	/	/	6	i
COc1c(C)cc(C(=O)C2CCCN(Cc3cccc(C)n3)C2)cc1C (configuration not stated)	9	5	-1.1	i	-5	i
CCN1C(=O)NC(=O)/C(=C/c2cc(C)n(-c3sc(C)c(C)c3C#N)c2C)C1=O	-19	29	0.02	i	-29	i
CCOC(=O)c1c(-n2c(C)cc(C=C3C(=O)NC(=S)NC3=O)c2C)sc2c1CCCC2	-17	-6	-4.8*	i	6	i
Clc1cccc(CNCCc2ccc3c(c2)OCO3)c1	3	14	0.85	i	-14	i
O=C(O)C1(Br)CC12c1ccccc1-c1ccccc12 (configuration not stated)	/	-1	/	/	1	i
COc1ccc(N=C2SCCCN2C)cc1	2	1	-0.91	i	-1	i
CCCC(=O)NC(Oc1ccc(OC)cc1)C(Cl)(Cl)Cl (configuration not stated)	-5	-18	-5.7*	i	18	i
COC(=O)C1=C(c2ccc(OC)c(OC)c2)C[C@@H]2CC[C@H]1N2C(=O)NCc1ccc(F)cc1	/	-22	/	/	12	i
C[C@H]1CCCC(=O)CCC/C=C/c2cc(O)cc(O)c2C(=O)O1	-13	-16	-4.4*	i	19	i
COc1ccc(Cn2c(O)c(/C=N/NC(=O)c3ccncc3)c(=O)[nH]c2=O)cc1	-33	2	0.07	i	-2	i
CCOc1cc(CNCCc2ccccc2F)ccc1OC	1	/	-0.07	i	/	i
COc1ccc(Br)cc1CNCCc1ccc2c(c1)OCO2	/	30	-4.5*	i	-30	i
O=C(N/N=C/c1c(O)n(CCc2ccccc2)c(=O)[nH]c1=O)c1ccccc1O	-22	/	0.05	i	/	i
C[CH2][Hg][S]c1ccccc1C(=O)O	/	-106	/	i	106*	i
Cc1ccc(CC(=O)N2CCN(Cc3ccccc3)CC2)cc1	-9	34	0.81	i	-34	i
CCC1C=CC=CC[C@H](C)[C@@H](O)[C@](C)(O)C(=O)[C@@H](C)[C@H](O)[C@@H](C)C(=O)[C@H](C)[C@@H](O)[C@H](C)C=CC(=O)OC2[C@@H](C)C(CC1)OC1(CC[C@@H](C)C(C[C@H](C)O)O1)[C@@H]2C (some centres not stated)	/	/	/	25*	/	/
Cc1ccc(N2C(=O)NC(=O)/C(=C\c3cc(C)n(-c4sc5c(c4C#N)CCCC5)c3C)C2=O)cc1	-12	-11	-0.01	25*	11	i
O=C(N/N=C/c1c(O)n(Cc2ccc(F)cc2)c(=O)[nH]c1=O)c1ccccc1O	0	-75	0.01	i	75*	i
COc1ccc2[nH]c(C)c(CCNCc3cccnc3)c2c1	/	3	/	/	-3	i
COC(=O)C1=C(c2cccc(Cl)c2)C[C@@H]2CC[C@H]1N2C(=O)NCC1CC1	/	3	/	/	-3	i
Clc1ccc(CNCCc2ccc3c(c2)OCO3)cc1	10	-11	-8.8*	i	11	i
COc1ccc(CNCCc2ccccc2F)c(OC)c1C	10	9	-5.5*	i	-9	i
SMILES	FID counter	SR-BI uptake up	Kir21 inh	TMEM16A inh	SR-BI HDL uptake	ANO1 activ
N#CCCn1cc(C(=O)Nc2ccc(F)cc2)c(-c2ccc([N+](=O)[O-])cc2)n1	5	-27	-1.1	i	27	i
O=C(N/N=C/c1c(O)n(Cc2ccccc2)c(=O)[nH]c1=O)c1ccccc1O	-24	-117	-1.1	i	117*	i
C=C(CO)CC1CC(O)[C@]2(C)OC3CC4OC5C[C@]6(C)O[C@]7(C)CCC8OC9C[C@]%10(C)OC%11C(C)=CC(=O)OC%11CC%10OC9C[C@@H](C)C8OC7CC6O[C@]5(C)C/C=C\C4OC3CC2O1 (some centres not stated)	-21	20	2	i	-20	i
Oc1c(Br)cc(Br)cc1Oc1ccc(Br)cc1Br	0	/	0.65	100*	/	/
CCOc1cccc(CNCCc2c(C)[nH]c3ccc(OC(F)(F)F)cc23)c1O	37	10	-13*	100*	-10	i
Cc1[nH]c2ccc(OC(F)(F)F)cc2c1CCNCc1ccc(Cl)cc1	20	25	-7.2*	i	-25	i
CC(=O)OCC[N+](C)(C)C	3	33	-0.72	i	-33	-9.6*
COc1ccc(Cn2c(O)c(/C=N/NC(=O)c3ccccc3)c(=O)[nH]c2=O)cc1	-29	-81	-0.48	i	81*	i
O=c1cccc2n1CC1CC2CN(Cc2cccc(Cl)c2Cl)C1 (configuration not stated)	-27	20	-7.8*	i	-20	i
COc1ccc(Cn2c(O)c(/C=N/NC(=O)c3ccccc3O)c(=O)[nH]c2=O)cc1	-11	-97	0.16	i	97*	i
CCN1C[C@@]2(COC)C3[C@@H](OC)[C@H]4[C@@H]1[C@@]3(C1C[C@H]3[C@H](OC(C)=O)C1[C@]4(OC(C)=O)C[C@H]3OC)[C@@H](OC)C[C@H]2OC(C)=O (some centres not stated)	/	/	-0.03	i	/	/
FC(F)(F)c1cccc(-n2nnnc2C2(N3CCOCC3)CCCCC2)c1	-19	2	0.16	i	-2	i
Cc1ccccc1CN1CCN(Cc2ccccc2)CC1	2	7	-4.7*	i	-7	i
COC(=O)C1=C(c2ccc(C(C)=O)cc2)C[C@@H]2CC[C@H]1N2C(=O)N1CCC(C)CC1	/	-6	/	/	6	i
C=C(C=O)CC1CC(O)[C@]2(C)OC3CC4OC5C[C@]6(C)O[C@]7(C)CCC8OC9C[C@]%10(C)OC%11C(C)=CC(=O)OC%11CC%10OC9C[C@@H](C)C8OC7CC6O[C@]5(C)CC5OC5C4OC3CC2O1 (some centres not stated)	-32	43	-0.31	i	-43	-8*
CCC1([N+](=O)[O-])COP(=O)(NCc2cccnc2)OC1 (configuration not stated)	/	24	/	/	-24	i
CCCCn1c(O)c(C(C)=NCc2ccco2)c(=O)[nH]c1=O	-26	1	0.76	i	-1	i
